Data published in ChEMBL document CHEMBL1156919, “Synthesis and induction of apoptosis signaling pathway of ent-kaurane derivatives” (Bioorg Med Chem, 2010).

Tested on: RAW264.7
Assay: Cytotoxicity against mouse RAW264.7 cells assessed as reduction in cell viability after 24 hrs by MTT assay
Type: functional, cell-based
Conditions: RAW264.7, 24 h
Outline: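 RAW 264.7 mouse macrophage line kept in RPMI 1640 with 10% FBS, L-glutamine and antibiotics. Treated with 1–100 μM for 24 h, then MTT at 37 °C for 4 h. Formazan taken up in DMSO and read at 540 nm. Triplicate, at least three independent experiments. IC50 is the concentration giving 50% loss of viability relative to untreated cells.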

| SMILES | IC50 [µM] |
| --- | --- |
| C=C1C[C@@]23CC[C@H]4[C@@](C)(CCC[C@@]4(C)C(=O)OCc4ccccc4)[C@@H]2CC[C@@H]1C3 [KAURENOIC ACID BENZYL ESTER] | 25 |
| COC(=O)[C@]1(C)CCC[C@@]2(C)[C@@H]3CC[C@@H]4C[C@@]3(CC[C@@H]21)C[C@H]4C=O | > 100 |
| C=C1C[C@@]23CC[C@H]4[C@@](C)(CCC[C@@]4(C)C(=O)OC)[C@@H]2CC[C@@H]1C3 [KAURENOIC ACID METHYL ESTER] | 75 |
| C=C1[C@@H]2CC[C@H]3[C@]4(C)CCC[C@@](C)(C(=O)O)[C@H]4CC[C@]3(C2)[C@H]1O | > 100 |
| COC(=O)[C@]1(C)CCCC2(C)[C@@H]3CC[C@@H]4C[C@@]3(CC[C@@H]21)C[C@]41CO1 (stereo partly specified) | > 100 |
| COC(=O)[C@]1(C)CCC[C@@]2(C)[C@@H]3CC[C@@H]4C[C@@]3(CC[C@@H]21)C[C@@]4(C)O | 25 |
| C=C1C[C@@]23CC[C@@H]4[C@](C)(C(=O)OC)CCC[C@@]4(C)C2=CC[C@@H]1C3 [GRANDIFLORENIC ACID METHYL ESTER] | 35 |
| C=C1[C@@H]2CC=C3[C@@](CC[C@@H]4[C@](C)(C(=O)OC)CCC[C@@]34C)(C2)[C@H]1OC(C)=O | 35 |
| C=C1C[C@@]23CC[C@@H]4[C@](C)(CO)CCC[C@@]4(C)[C@@H]2CC[C@@H]1C3 | > 100 |
| COC(=O)[C@]1(C)CCC[C@@]2(C)[C@@H]3CC[C@@H]4C[C@@]3(CC[C@@H]21)C[C@H]4C [DIHYDRO KAURENOIC ACID METHYL ESTER] | 75 |
| COC(=O)[C@]1(C)CCC[C@@]2(C)[C@@H]3CC[C@@H]4C[C@@]3(CC[C@@H]21)C[C@]4(O)CO | 10 |
| COC(=O)[C@]1(C)CCC[C@@]2(C)[C@@H]3CC[C@@H]4C[C@]3(C=C4C)CC[C@@H]21 | 100 |
| COC(=O)[C@]1(C)CCC[C@@]2(C)[C@@H]3CC[C@@H]4C[C@@]3(CC[C@@H]21)C(=O)C41CCN=N1 (stereo partly specified) | 100 |
| C=C1[C@@H]2CC[C@H]3[C@]4(C)CCC[C@@](C)(C(=O)O)[C@H]4CC[C@]3(C2)[C@H]1OC(C)=O | 25 |
| C=C1[C@@H]2CC=C3[C@@](CC[C@@H]4[C@](C)(C(=O)OC)CCC[C@@]34C)(C2)[C@H]1O | > 100 |
| C=C1C[C@@]23CC[C@@H]4[C@](C)(CO)CCC[C@@]4(C)C2=CC[C@@H]1C3 | 35 |
